Assay results: ChEMBL document CHEMBL5154715, “Phenolic Lipids Derived from Cashew Nut Shell Liquid to Treat Metabolic Diseases” (J Med Chem, 2022)
Active and inactive are the calls of the source. The rule behind the calls is not given here.

Legend:
[1] = molecular target: T1, Peroxisome proliferator-activated receptor alpha (Homo sapiens, UniProt Q07869); test: Agonist activity at human PPARalpha expressed in HEK293 cells by luciferase/beta-galactosidase reporter gene assay; type: cell-based
T1 sequence (Q07869 whole entry): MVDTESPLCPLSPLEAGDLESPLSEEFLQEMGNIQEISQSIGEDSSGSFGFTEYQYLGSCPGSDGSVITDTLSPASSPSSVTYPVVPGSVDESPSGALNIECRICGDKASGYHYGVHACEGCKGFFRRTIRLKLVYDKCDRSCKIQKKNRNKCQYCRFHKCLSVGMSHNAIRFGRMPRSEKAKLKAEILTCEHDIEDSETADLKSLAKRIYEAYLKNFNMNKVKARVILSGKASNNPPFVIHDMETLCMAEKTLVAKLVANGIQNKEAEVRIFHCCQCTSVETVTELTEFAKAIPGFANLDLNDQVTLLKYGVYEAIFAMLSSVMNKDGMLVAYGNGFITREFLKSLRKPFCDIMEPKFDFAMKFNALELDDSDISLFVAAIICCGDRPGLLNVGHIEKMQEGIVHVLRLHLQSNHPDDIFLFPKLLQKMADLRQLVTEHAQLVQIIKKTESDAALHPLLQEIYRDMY
In short: (§1)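 HEK293 cells in charcoal-stripped FBS, calcium phosphate co-transfected with GAL4-hPPAR LBD fusion, UAS-luciferase and β-galactosidase. Ligand added 6–8 h post transfection, full dose–response, harvested 14–16 h later. Luciferase normalized to β-galactosidase.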

[2] = molecular target: T2, Peroxisome proliferator-activated receptor alpha (Homo sapiens) (UniProt Q07869); test: Agonist activity at human PPARalpha transfected in HEK293 cells assessed as relative luciferase unit at 50 uM measured after 16 hrs by luciferase reporter gene assay; type: cell-based; conditions: filed as agonist
T2 sequence (whole entry): T1 sequence (Q07869 whole entry)
In short: (§2)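 GAL4-hPPAR (α or γ) plus UAS-luciferase and β-galactosidase transiently co-transfected into HEK293 cells, then treated with 50 μM compound for 16 h. RLU = luciferase/β-galactosidase × time, vehicle (DMSO) set to 1. Mean ± SD, N = 3; one-way ANOVA with Holm–Šidák vs vehicle.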

[3] = molecular target: T2, Peroxisome proliferator-activated receptor alpha (Homo sapiens); test: Agonist activity at human PPARalpha expressed in HEK293 cells assessed as maximal activity by luciferase/beta-galactosidase reporter gene assay relative to GW7647; type: cell-based; in short: as §1
[4] = molecular target: T3, Peroxisome proliferator-activated receptor delta (Homo sapiens) (UniProt Q03181)
T3 sequence (whole entry): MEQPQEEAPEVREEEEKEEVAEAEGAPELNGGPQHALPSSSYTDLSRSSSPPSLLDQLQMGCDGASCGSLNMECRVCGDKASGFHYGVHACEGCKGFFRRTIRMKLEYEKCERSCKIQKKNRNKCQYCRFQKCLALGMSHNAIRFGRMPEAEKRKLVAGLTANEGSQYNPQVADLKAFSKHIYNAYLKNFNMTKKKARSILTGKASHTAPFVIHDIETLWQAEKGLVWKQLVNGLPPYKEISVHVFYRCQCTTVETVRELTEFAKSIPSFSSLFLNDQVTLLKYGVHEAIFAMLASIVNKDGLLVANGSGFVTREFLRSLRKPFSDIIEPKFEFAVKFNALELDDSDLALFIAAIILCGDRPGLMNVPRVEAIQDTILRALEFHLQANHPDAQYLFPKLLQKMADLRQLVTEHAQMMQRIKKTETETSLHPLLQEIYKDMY

[5] = molecular target: T4, Peroxisome proliferator-activated receptor alpha (Mus musculus) (UniProt P23204); test: Agonist activity at human PPARalpha in mouse hepatocytes assessed as induction of Pdk4 mRNA expression at 50 uM incubated for 16 hrs by quantitative real-time PCR analysis; type: cell-based; conditions: Hepatocyte, filed as agonist
T4 sequence (whole entry): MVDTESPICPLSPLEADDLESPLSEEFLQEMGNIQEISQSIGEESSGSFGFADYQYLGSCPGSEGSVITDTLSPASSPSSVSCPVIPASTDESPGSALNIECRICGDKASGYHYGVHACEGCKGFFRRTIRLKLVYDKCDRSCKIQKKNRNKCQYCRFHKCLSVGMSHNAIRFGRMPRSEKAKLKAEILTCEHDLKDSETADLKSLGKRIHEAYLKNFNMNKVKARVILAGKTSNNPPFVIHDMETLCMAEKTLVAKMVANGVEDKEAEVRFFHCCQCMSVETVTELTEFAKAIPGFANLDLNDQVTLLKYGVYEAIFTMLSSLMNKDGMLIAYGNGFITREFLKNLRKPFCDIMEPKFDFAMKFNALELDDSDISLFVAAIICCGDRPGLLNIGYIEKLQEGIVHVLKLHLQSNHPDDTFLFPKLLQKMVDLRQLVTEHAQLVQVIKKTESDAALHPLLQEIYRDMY
In short: (§3)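 Collagenase-perfused mouse primary hepatocytes from WT mice, plated 2 h in attachment medium, overnight in M199 with 5% charcoal-stripped FBS and 1 nM insulin. Treated next day in serum-free M199 with 50 μM compound for 16 h. RNA qPCR (SYBR Green), comparative Ct method.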

[6] = molecular target: T4, Peroxisome proliferator-activated receptor alpha (Mus musculus); test: Agonist activity at human PPARalpha in mouse hepatocytes assessed as induction of Fgf21 mRNA expression at 50 uM incubated for 16 hrs by quantitative real-time PCR analysis; type: cell-based; conditions: Hepatocyte, filed as agonist; in short: as §3
[7] = molecular target: T4, Peroxisome proliferator-activated receptor alpha (Mus musculus); test: Agonist activity at human PPARalpha in mouse hepatocytes assessed as induction of cd36 mRNA expression at 50 uM incubated for 16 hrs by quantitative real-time PCR analysis; type: cell-based; conditions: Hepatocyte, filed as agonist; in short: as §3
[8] = molecular target: T5, Peroxisome proliferator-activated receptor gamma (Homo sapiens) (UniProt P37231); test: Agonist activity at human PPARgamma transfected in HEK293 cells assessed as relative luciferase unit at 50 uM measured after 16 hrs by luciferase reporter gene assay; type: cell-based; conditions: filed as agonist; in short: as §2
T5 sequence (whole entry): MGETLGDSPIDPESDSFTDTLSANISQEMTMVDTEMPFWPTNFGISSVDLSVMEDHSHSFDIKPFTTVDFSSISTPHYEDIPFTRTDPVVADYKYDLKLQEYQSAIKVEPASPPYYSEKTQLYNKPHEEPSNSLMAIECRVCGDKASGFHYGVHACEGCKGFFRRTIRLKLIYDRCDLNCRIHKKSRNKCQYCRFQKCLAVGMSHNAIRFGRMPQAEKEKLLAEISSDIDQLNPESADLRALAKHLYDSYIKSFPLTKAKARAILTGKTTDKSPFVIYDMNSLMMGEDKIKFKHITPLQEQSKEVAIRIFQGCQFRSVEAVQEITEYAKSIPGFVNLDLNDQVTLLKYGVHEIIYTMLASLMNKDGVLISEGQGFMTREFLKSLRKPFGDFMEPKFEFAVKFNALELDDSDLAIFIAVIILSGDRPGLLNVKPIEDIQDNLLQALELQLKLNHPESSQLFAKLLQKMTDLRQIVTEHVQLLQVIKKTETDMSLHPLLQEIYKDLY

[9] = molecular target: T6, Peroxisome proliferator-activated receptor gamma (Homo sapiens, UniProt P37231); test: Agonist activity at human PPARgamma expressed in HEK293 cells by luciferase/beta-galactosidase reporter gene assay; type: cell-based; in short: as §1
T6 sequence (P37231 whole entry): T5 sequence (whole entry)

[10] = molecular target: T4, Peroxisome proliferator-activated receptor alpha (Mus musculus); test: Agonist activity at human PPARalpha in mouse hepatocytes assessed as induction of fabp1 mRNA expression at 50 uM incubated for 16 hrs by quantitative real-time PCR analysis; type: cell-based; conditions: Hepatocyte, filed as agonist; in short: as §3
[11] = Metabolic stability in C57BL/6 mouse liver microsomes assessed as half life; type: ADME, Microsome; conditions: time 2 min
[12] = molecular target: T2, Peroxisome proliferator-activated receptor alpha (Homo sapiens); test: Stabilization of human PPARalpha LBD assessed as change in melting temperature at 25 uM by thermal shift assay
In short: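 Purified hPPAR LBD at 1 mg/mL (∼25 μM) with ligand (α-LBD at 25 μM; γ- and δ-LBD at 50 μM). Static light scattering at 473 nm from 25 to 70 °C in 0.5 °C steps, 1 °C/min. Tm from four-parameter fit; ΔTm relative to DMSO; mean ± SEM, N = 3.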

[13] = molecular target: T7, Peroxisome proliferator-activated receptor gamma (Mus musculus) (UniProt P37238); test: Agonist activity at human PPARgamma in mouse 3T3-L1 cells assessed as induction of adipogenic differentiation at 25 uM measured after 11 days by Oil Red O staining analysis; type: cell-based; conditions: filed as agonist, time 11.0 day
T7 sequence (whole entry): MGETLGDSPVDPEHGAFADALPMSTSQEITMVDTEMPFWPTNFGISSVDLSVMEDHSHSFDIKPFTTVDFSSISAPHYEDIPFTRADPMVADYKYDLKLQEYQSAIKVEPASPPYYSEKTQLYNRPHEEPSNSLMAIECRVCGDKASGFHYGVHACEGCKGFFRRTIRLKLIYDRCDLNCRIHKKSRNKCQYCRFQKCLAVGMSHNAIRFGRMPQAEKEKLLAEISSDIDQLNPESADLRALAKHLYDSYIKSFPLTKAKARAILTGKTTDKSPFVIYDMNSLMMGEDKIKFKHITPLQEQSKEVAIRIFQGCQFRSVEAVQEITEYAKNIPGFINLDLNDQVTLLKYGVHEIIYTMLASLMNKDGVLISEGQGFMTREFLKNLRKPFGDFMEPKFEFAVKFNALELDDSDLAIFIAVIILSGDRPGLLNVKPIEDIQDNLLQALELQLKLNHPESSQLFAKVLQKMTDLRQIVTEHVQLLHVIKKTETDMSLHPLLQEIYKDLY
In short: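 3T3-L1 cells differentiated for 11 days (IBMX/dexamethasone/insulin induction, then insulin, then maintenance medium) with 25 μM compound or 10 μM rosiglitazone from day 0. Cells formalin-fixed and stained with 0.6% Oil Red O. Lipid quantified spectrophotometrically after dye extraction.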

[14] = molecular target: T5, Peroxisome proliferator-activated receptor gamma (Homo sapiens); test: Stabilization of human PPARgamma LBD assessed as change in melting temperature at 50 uM by thermal shift assay
[15] = Metabolic stability in C57BL/6 mouse liver microsomes assessed as parent compound remaining incubated for 120 mins; type: ADME, Microsome; conditions: read-out: Stability
[16] = molecular target: T5, Peroxisome proliferator-activated receptor gamma (Homo sapiens); test: Agonist activity at human PPARgamma expressed in HEK293 cells assessed as maximal activity by luciferase/beta-galactosidase reporter gene assay relative to rosiglitazone; type: cell-based; in short: as §1
[17] = molecular target: T3, Peroxisome proliferator-activated receptor delta (Homo sapiens); test: Stabilization of human PPARdelta LBD assessed as change in melting temperature at 50 uM by thermal shift assay

Compound	EC50 [1] [µM]	Activity [2]	Emax [3] [%]	Activity [5]	Activity [8]	EC50 [9] [µM]	also measured
CCCCCCCCCCCCCC(=O)O [MYRISTIC ACID]	13	Active	30	–	–	–	–
CCCCCCCC/C=C\CCCCCCCC(=O)O [OLEIC ACID]	36	Active	–	–	–	–	EC50 ([4]; HEK293, filed as agonist): 47 µM; Emax ([3]; filed as agonist): > 90%
CCCCCCCCCCCCCCCc1cccc(OC)c1C(=O)O	–	Active	30	Active	–	–	Activity [6]: Active
CCCCCC/C=C\CCCCCCCc1cccc(OCC(=O)O)c1	21	Active	–	–	Active	> 50	Activity [7]: Active; EC50 ([4]; HEK293, filed as agonist): 70 µM; Emax ([3]; filed as agonist): > 90%
CC(C)(Sc1ccc(CCN(CCCCC2CCCCC2)C(=O)NC2CCCCC2)cc1)C(=O)O	–	–	–	Active	–	–	Activity [7]: Active; Activity [10]: Active; Activity [6]: Active
CCCCCCCCCCCCCCCc1cccc(OCC(=O)OCC)c1	–	Active	30	–	Active	29	half-life [11]: 1.1 h; ΔTm [12]: -4.5 °C; Activity [13]: Active; EC50 ([4]; HEK293): > 100 µM; ΔTm [14]: -3 °C; remaining at 2 h [15]: 28%; Emax [16]: 30%; ΔTm [17]: 1.2 °C
CCCCCC/C=C\CCCCCCCc1cccc(OC(C)(C)C(=O)OCC)c1	67	Active	30	–	Active	> 50	Activity [7]: Active; EC50 ([4]; HEK293): > 100 µM; Activity [10]: Active
CCCCCCCCCCCCCCCCCC(=O)O [STEARIC ACID]	40	Active	30	–	–	–	–
CCCCCCCCCCCCCCCc1cccc(O)c1C(=O)O [ANACARDIC ACID]	3.5	Active	30	Active	Active	17	EC50 ([4]; HEK293, filed as agonist): 68 µM; Emax ([16]; filed as agonist): > 90%
CCCCCCCCCCCCCCCc1ccc(C(=O)O)c(O)c1	8.9	Active	30	Active	–	–	Activity [6]: Active
CCCCCCCCCC(=O)O [DECANOIC ACID]	31	Active	30	–	–	–	–
CCCCCCCCCCCCCCCc1ccc(C(=O)O)c(OC)c1	17	Active	30	–	Active	8.1	Emax [16]: 30%
